Experimental data pooled from the literature.
Lines come from different studies, so protocols differ.
Target: Receptor tyrosine-protein kinase erbB-2 (ERBB2, Homo sapiens, UniProt P04626)

Compound | test | setting | measurement | value
COc1cc(Cl)c(C(=O)N[C@@H](CN[C@H]2CC[C@@H](N)CC2)Cc2ccc(C#N)cc2)cc1-c1ccc(CN[C@H](C)c2ccc(C)cc2)o1 | enzyme activity, inhibitor | 1 µM | remaining activity | 91%
NS(=O)(=O)c1cc(NC(=O)C2(c3ccccc3Cl)CC2)ccc1Oc1cccc(Cl)c1 | cell-free assay, competition with immobilised ligand | 1 µM | remaining binding | 49%
COc1cc2c(N3CCN(C(=O)Nc4ccc(OC(C)C)cc4)CC3)ncnc2cc1OCCCN1CCCCC1 | cell-free assay | 0.5 µM | remaining signal | 104%
CCCOc1ccc([C@H]2[C@H](C(=O)O)[C@@H](c3ccc4c(c3)OCO4)CN2CC(=O)Nc2c(CC)cccc2CC)cc1 | cell-free assay, competition with immobilised ligand | 1 µM | remaining binding | 79%
Nc1nc(Nc2ccc(S(N)(=O)=O)cc2)nn1C(=O)c1c(F)cccc1F | cell-free assay | 0.5 µM | remaining signal | 91.1%
Cc1ccc(NC(=O)c2ccc(C)c(C(F)(F)F)c2)cc1C#Cc1nn(C2CCC(O)CC2)c2ncnc(N)c12 (stereo not shown) | cell-free assay | 10 µM | remaining signal | 4%
Nc1ncnc2occ(-c3ccc(NC(=O)Nc4cc(C(F)(F)F)ccc4F)cc3)c12 | cell-free assay, inhibitor | 20 µM | remaining signal | 0%
CC(C)(O)[C@H]1CC[C@H](Nc2ccc3ncc(-c4cccc(C(F)(F)F)c4)n3n2)CC1 | enzyme activity, inhibitor | 1 µM | remaining activity | 92%
Cn1nc(C(F)(F)F)cc1-c1cnc(N2CCc3cc(S(=O)(=O)Nc4c(F)cc(Cl)cc4F)cc(N4CCCC4=O)c32)nc1 | cell-free assay, competition with immobilised ligand | 1 µM | remaining binding | 79%
CN1CC(Oc2cnc(C#N)cc2-c2ccn3nc(NC(=O)C4CC4)cc3c2)C1 | enzyme activity, inhibitor | 1 µM | inhibition | -3%
Cc1noc([C@H]2C[C@@H](c3ccc(C(F)(F)F)cc3)CN(C(=O)N3CCS(=O)(=O)C3)C2)n1 | cell-free assay, competition with immobilised ligand | 1 µM | remaining binding | 100%
CS(=O)(=O)Nc1cccc(-c2csc(NC(=O)CSc3nc4nccnc4c(=O)n3CCc3ccccc3)n2)c1 | enzyme activity, inhibitor | 10 µM | inhibition | -12%
CN(C)C(=O)Cn1cc(-c2nc([C@@](C)(c3ccc(-c4cnc(N)nc4)cc3)C3CC3)no2)cn1 | cell-free assay, competition with immobilised ligand | 1 µM | remaining binding | 100%
N#CCCc1ccc2c(c1)-c1[nH]c3ccc([N+](=O)[O-])cc3c1CC(=O)N2 | cell-free assay | 0.5 µM | remaining signal | 98.6%
CCCS(=O)(=O)Nc1ccc(F)c(C(=O)c2c[nH]c3ncc(-c4ccc(Cl)cc4)cc23)c1F | enzyme activity, inhibitor | 1 µM | inhibition | < 10%
Oc1ccc(-c2nc(-c3ccncc3)c(-c3ccc(F)cc3)[nH]2)cc1 | cell-free assay | 0.5 µM | remaining signal | 95.5%
CCCCNc1ncc2c(-c3ccc(F)cc3)nn(C[C@H]3CC[C@H](N)CC3)c2n1 | target engagement in cells, inhibitor, chemoproteomics | 20 mM | inhibition | 77.8%
Cc1sc(C(=O)NC2COC2)cc1-n1cc(NC(=O)Nc2c(F)cccc2Cl)cn1 | enzyme activity, inhibitor | 10 µM | remaining activity | 64.1%
Cc1ccc(NC(=O)c2ccc(CN3CCN(C)CC3)cc2)cc1Nc1nc(-c2cccnc2)cs1 | cell-free assay | 0.5 µM | remaining signal | 103%
COc1cc2ncnc(Nc3ccc(Oc4ccccc4)cc3C)c2cc1OC | enzyme activity, inhibitor | 1 µM | inhibition | 55%
Clc1ccc(Nc2nnc(Cc3ccncc3)c3ccccc23)cc1 | cell-free assay | 0.5 µM | remaining signal | 101%
CS(=O)(=O)N1CCCC(NC(=O)[C@H](CCC2CCCCC2)NC(=O)c2ccc(CNc3ncnc4c3nnn4-c3ccccc3)cc2)C1 (stereo partly shown) | cell-free assay, competition with immobilised ligand | 0.1 µM | remaining binding | 100%
CC(C)(C)c1nc2c(s1)c1nc(N)ncc1c1ccc(NS(=O)(=O)c3c(F)cccc3F)c(F)c12 | enzyme activity, inhibitor, radiometric | 1 µM | remaining activity | 109%
C[C@@H]1CN(c2cc(-c3nn(C)c4ccc(OC5(C)CC5)cc34)ncn2)C[C@H](C)O1 | cell-free assay, competition with immobilised ligand | 1 µM | remaining binding | 80%
Cc1ccc(C(=O)Nc2ccc(CN3CCN(C)CC3)c(C(F)(F)F)c2)cc1C#Cc1cnc2cccnn12 | enzyme activity, inhibitor | 23.5 nM | remaining activity | 44%
